Test results taken from ChEMBL document CHEMBL1123436, “Comparative toxicities and analgesic activities of three monomethylated analogues of acetaminophen” (J Med Chem, 1986).

Legend:
Mus musculus [1] = test: (§1) Hepatotoxicity in Swiss-Webster Mice Caused by compound at 1000 mg/kg (i.p.) (phenobarbital pretreated animals)dose; format: functional, organism-based; parameters: dose 1000 mg/kg
How it was run: (§2)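 Male Swiss-Webster mice (20 g), groups of 10. Sodium phenobarbital (80 mg/kg ip) was given 72, 60, 48 and 24 h before drug, then drug ip in saline. At 24 h: survivors counted, plasma ALT measured, and H&E liver sections scored for necrosis in survivors. Values are means ± SE.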

[2] = as §1; format: functional, Mus musculus; conditions: route intraperitoneal; how it was run: as §2
Mus musculus [3] = test: (§3) Hepatotoxicity in Swiss-Webster Mice Caused by compound at 750 mg/kg (i.p.) dose; format: functional; conditions: route intraperitoneal
How it was run: (§4)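 Male Swiss-Webster mice (20 g), groups of 10, were given a single ip dose of drug in saline with no pretreatment. Survivors were decapitated at 24 h and counted. Plasma ALT was measured, and liver sections (formalin-fixed, paraffin, H&E) were scored for necrosis severity in survivors. Values are means ± SE.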

Mus musculus [4] = test: Hepatotoxicity in Swiss-Webster Mice Caused by compound at 750 mg/kg (i.p.) dose; 10/10; format: functional; conditions: route intraperitoneal; how it was run: as §4
[5] = Hepatotoxicity in Swiss-Webster Mice Caused by compound at 1000 mg/kg (i.p.) (cobaltous chloride pretreated animals)dose; 9/10; format: functional, Mus musculus; conditions: route intraperitoneal
How it was run: (§5)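 Male Swiss-Webster mice (20 g), groups of 10. Cobaltous chloride (30 mg/kg ip) was given 48, 36, 24 and 12 h before drug, then drug ip in saline. At 24 h: survivors counted, plasma ALT measured, and H&E liver sections scored for necrosis in survivors. Values are means ± SE.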

Mus musculus [6] = test: Hepatotoxicity in Swiss-Webster Mice Caused by compound at 1000 mg/kg (i.p.) dose; 8/10; format: functional; conditions: route intraperitoneal; how it was run: as §4
Mus musculus [7] = species on record: Mus musculus; test: Analgesic activity determined in mice using the Bradykinin-induced Writhing test; format: functional
How it was run: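 Male CD1 mice (15–20 g), test drug given orally 15 min before bradykinin ip (4 μg in 0.2 mL sterile water), then a second bradykinin injection (0.2 μg/0.1 mL) 15 min later. Writhing was scored over the next 10 min, with control groups of 10 mice. ED50 was derived by log-probit analysis from at least five doses, with 95% limits.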

Mus musculus [8] = test: Hepatotoxicity in Swiss-Webster Mice Caused by compound at 1000 mg/kg (i.p.) (cobaltous chloride pretreated animals)dose; format: functional, organism-based; parameters: dose 1000 mg/kg; how it was run: as §5
Mus musculus [9] = test: as §3; format: functional, organism-based; parameters: dose 750 mg/kg; how it was run: as §4
Mus musculus [10] = test: (§6) Hepatotoxicity in Swiss-Webster Mice Caused by compound at 1000 mg/kg (i.p.) (pipernonyl butoxide pretreated animals)dose; format: functional, organism-based; parameters: dose 1000 mg/kg
How it was run: (§7)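 Male Swiss-Webster mice (20 g), groups of 10. Piperonyl butoxide (neat, single 1360 mg/kg ip dose) was given 30 min before drug, then drug ip in saline. At 24 h: survivors counted, plasma ALT measured, and H&E liver sections scored for necrosis in survivors. Values are means ± SE.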

Mus musculus [11] = test: Hepatotoxicity in Swiss-Webster Mice Caused by compound at 1000 mg/kg (i.p.) (pipernonyl butoxide pretreated animals)dose; 10/10; format: functional; conditions: route intraperitoneal; how it was run: as §7
Mus musculus [12] = test: (§8) Hepatotoxicity in Swiss-Webster Mice Caused by compound at 1000 mg/kg (i.p.) dose; format: functional; conditions: route intraperitoneal; how it was run: as §4
Mus musculus [13] = test: as §6; format: functional; conditions: route intraperitoneal; how it was run: as §7
Mus musculus [14] = test: as §8; format: functional, organism-based; parameters: dose 1000 mg/kg; how it was run: as §4
[15] = Hepatotoxicity in Swiss-Webster Mice Caused by compound at 1000 mg/kg (i.p.) (phenobarbital pretreated animals)dose; 5/10; format: functional, Mus musculus; conditions: route intraperitoneal; how it was run: as §2
Mus musculus [16] = test: (§9) Hepatotoxicity in Swiss-Webster Mice Caused by compound at 400 mg/kg (i.p.) dose; format: functional, organism-based; parameters: dose 400 mg/kg; how it was run: as §4
[17] = Hepatotoxicity in Swiss-Webster Mice Caused by compound at 400 mg/kg (i.p.) (cobaltous chloride pretreated animals)dose; 8/10; format: functional, Mus musculus; conditions: route intraperitoneal; how it was run: as §5
[18] = (§10) Hepatotoxicity in Swiss-Webster Mice Caused by compound at 400 mg/kg (i.p.) (cobaltous chloride pretreated animals)dose; format: functional, Mus musculus; conditions: route intraperitoneal; how it was run: as §5
Mus musculus [19] = test: as §9; format: functional; conditions: route intraperitoneal; how it was run: as §4
Mus musculus [20] = test: Hepatotoxicity in Swiss-Webster Mice Caused by compound at 400 mg/kg (i.p.) dose; 9/10; format: functional; conditions: route intraperitoneal; how it was run: as §4
Mus musculus [21] = test: (§11) Hepatotoxicity in Swiss-Webster Mice Caused by compound at 400 mg/kg (i.p.) (phenobarbital pretreated animals)dose; format: functional, organism-based; parameters: dose 400 mg/kg; how it was run: as §2
Mus musculus [22] = test: Hepatotoxicity in Swiss-Webster Mice Caused by compound at 400 mg/kg (i.p.) (pipernonyl butoxide pretreated animals)dose; 9/10; format: functional; conditions: route intraperitoneal; how it was run: as §7
Mus musculus [23] = test: Hepatotoxicity in Swiss-Webster Mice Caused by compound at 750 mg/kg (i.p.) dose; 4/10; format: functional; conditions: route intraperitoneal; how it was run: as §4
[24] = as §11; format: functional, Mus musculus; conditions: route intraperitoneal; how it was run: as §2
[25] = Hepatotoxicity in Swiss-Webster Mice Caused by compound at 400 mg/kg (i.p.) (phenobarbital pretreated animals)dose; 4/10; format: functional, Mus musculus; conditions: route intraperitoneal; how it was run: as §2
Mus musculus [26] = test: Hepatotoxicity in Swiss-Webster Mice Caused by compound at 400 mg/kg (i.p.) (pipernonyl butoxide pretreated animals)dose; format: functional; conditions: route intraperitoneal; how it was run: as §7
Mus musculus [27] = test: as §10; format: functional, organism-based; parameters: dose 400 mg/kg; how it was run: as §5

CC(=O)Nc1ccc(O)cc1C
Plasma ALT at 24 h (Mus musculus [1]): 3920 mU ml-1
Hepatic necrosis in survivors [2]: 3.4
Hepatic necrosis in survivors (Mus musculus [3]): 0.8
Survivors at 24 h (Mus musculus [4]): 10
Survivors at 24 h [5]: 9
Survivors at 24 h (Mus musculus [6]): 8
ED50 (Mus musculus [7]): 177 mg/kg
Plasma ALT at 24 h (Mus musculus [8]): 40 mU ml-1
Plasma ALT at 24 h (Mus musculus [9]): 690 mU ml-1
Plasma ALT at 24 h (Mus musculus [10]): 75 mU ml-1
Survivors at 24 h (Mus musculus [11]): 10
Hepatic necrosis in survivors (Mus musculus [12]): 1.75
Hepatic necrosis in survivors (Mus musculus [13]): 0
Plasma ALT at 24 h (Mus musculus [14]): 2110 mU ml-1
Survivors at 24 h [15]: 5

CC(=O)Nc1ccc(O)c(C)c1
Plasma ALT at 24 h (Mus musculus [16]): 1080 mU ml-1
Survivors at 24 h [17]: 8
Hepatic necrosis in survivors (Mus musculus [3]): 2.75
Hepatic necrosis in survivors [18]: 0.56
ED50 (Mus musculus [7]): 94.6 mg/kg
Hepatic necrosis in survivors (Mus musculus [19]): 1
Survivors at 24 h (Mus musculus [20]): 9
Plasma ALT at 24 h (Mus musculus [9]): 3250 mU ml-1
Plasma ALT at 24 h (Mus musculus [21]): 5130 mU ml-1
Plasma ALT at 24 h (Mus musculus [10]): 83 mU ml-1
Survivors at 24 h (Mus musculus [22]): 9
Survivors at 24 h (Mus musculus [23]): 4
Hepatic necrosis in survivors [24]: 3.5
Survivors at 24 h [25]: 4
Hepatic necrosis in survivors (Mus musculus [26]): 0
Plasma ALT at 24 h (Mus musculus [27]): 345 mU ml-1
